Source: ChEMBL document CHEMBL1126084, “2-Acetylpyridine thiocarbonohydrazones. Potent inactivators of herpes simplex virus ribonucleotide reductase” (J Med Chem, 1992)

Experiments:
Human alphaherpesvirus 1 [1] = test: Inhibition of HSV-1 ribonucleotide reductase; set-up: concentration or dose not given beside the values; conditions: concentration not given here
Method in brief: (§1)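 Partially purified HSV-1 ribonucleotide reductase, assayed by reduction of purified [14C]CDP in 200 mM Hepes Na+ pH 7.7, 10 mM dithiothreitol, 2 μM CDP (500 Ci/mol, 3–4 × Km), with and without 5 μM inhibitor unless otherwise indicated. First-order kinact (per hour) and v0 of decelerating product time courses come from iterative nonlinear least squares. kinact is the net increase over the uninhibited control, and % inhibition refers to v0.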

Human alphaherpesvirus 1 [2] = test: Inhibitory index against HSV-1 ribonucleotide reductase
Method in brief: (§2)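 Index per eq 1 combines kinact and percent inhibition of initial velocity from reductase reactions ±5 μM inhibitor (unless otherwise indicated). 0.99 is subtracted from the calculated ratio, so a non-inhibiting, non-inactivating compound scores zero. HSV-1 and human enzymes were assayed under their respective conditions.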

Human alphaherpesvirus 1 [3] = test: Inactivation of HSV-1 ribonucleotide reductase at rate constant K inact; method in brief: as §1
Human alphaherpesvirus 1 [4] = test: Inhibitory index against HSV-1 ribonucleotide reductase calculated as, [1+k inact/f+0.01] where f = 1-% inhibition/100).; format: functional; method in brief: as §2
Human alphaherpesvirus 1 [5] = test: Inactivation of HSV-1 ribonucleotide reductase by the compound (5 uM) at rate constant K inact.; format: functional; method in brief: as §1
[6] = biological target: T1, Ribonucleoside-diphosphate reductase RR1 (Homo sapiens) (UniProt P23921+Q7LG56+P31350); test: Inhibition of human ribonucleotide reductase by the compound (5 uM); format: protein-complex assay
Method in brief: (§3)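 The ATP contributed about 3 μM iron, keeping inhibitors iron-complexed. Reactions ran ±5 μM inhibitor unless otherwise indicated. kinact (per hour, net over the control) and v0 came from iterative nonlinear least-squares fits of decelerating time courses.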

Human alphaherpesvirus 1 [7] = test: Inhibition of HSV-1 ribonucleotide reductase by the compound (5 uM); format: functional; method in brief: as §1
[8] = biological target: T1, Ribonucleoside-diphosphate reductase RR1 (Homo sapiens); test: Inhibitory index against human ribonucleotide reductase calculated as, [1+k inact/f+0.01] where f = 1-% inhibition/100).; format: protein-complex assay; method in brief: as §2
[9] = biological target: T1, Ribonucleoside-diphosphate reductase RR1 (Homo sapiens); test: Inactivation of human ribonucleotide reductase by the compound (5 uM) at rate constant K inact.; format: protein-complex assay; method in brief: as §3
[10] = biological target: T1, Ribonucleoside-diphosphate reductase RR1 (Homo sapiens); test: Apparent enzyme activity measured as the ratio of HSV-1 and human enzyme inhibition induces; format: functional; conditions: Human alphaherpesvirus 1
Method in brief: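 Apparent selectivity is the ratio of HSV-1 to human inhibition indices, each from eq 1 at 5 μM inhibitor or at the indicated concentration for each enzyme.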

[11] = biological target: T1, Ribonucleoside-diphosphate reductase RR1 (Homo sapiens); test: Inhibition of human ribonucleotide reductase; format: protein-complex assay; set-up: concentration or dose not given beside the values; conditions: concentration not given here; method in brief: as §3
[12] = biological target: T1, Ribonucleoside-diphosphate reductase RR1 (Homo sapiens); test: Inhibitory index against human ribonucleotide reductase; format: protein-complex assay; method in brief: as §2
[13] = biological target: T1, Ribonucleoside-diphosphate reductase RR1 (Homo sapiens); test: Inactivation of human ribonucleotide reductase at rate constant K inact; format: protein-complex assay; method in brief: as §3

| inhibition (Human alphaherpesvirus 1 [1]) [%] | Inhibitory index (Human alphaherpesvirus 1 [2]) | kinact (Human alphaherpesvirus 1 [3]) [h⁻¹] | inhibition [6] [%] | Inhibitory index [8] | kinact [9] [h⁻¹] | Apparent selectivity (HSV-1/human inhibition index ratio) [10] | inhibition [11] [%] | Inhibitory index [12] | kinact [13] [h⁻¹] | Compound | Inhibitory index (Human alphaherpesvirus 1 [4]) | kinact (Human alphaherpesvirus 1 [5]) [h⁻¹] | Inhibition (Human alphaherpesvirus 1 [7]) [%] |
| --- | --- | --- | --- | --- | --- | --- | --- | --- | --- | --- | --- | --- | --- |
| 11 | 1.2 | 1 | – | – | – | – | – | – | – | C/C(=N\N=C(/S)N/N=C(\S)Nc1ccccc1Cl)c1cccc[n+]1[O-] | – | – | – |
| – | – | – | 54 | 1.1 | 0 | 23 | – | – | – | C/C(=N\N=C(/S)N/N=C(\S)Nc1cccc(C)c1)c1ccccn1 | 26 | 19 | 28 |
| 0 | 23 | 23 | – | – | – | 5.1 | 44 | 4.5 | 2.1 | COc1ccccc1/N=C(\S)N/N=C(\S)N/N=C(\C)c1ccccn1 | – | – | – |
| 14 | 27 | 23 | – | – | – | 14 | 66 | 1.9 | 0 | O=C(NNC(=S)N/N=C/c1ccccn1)Nc1ccccc1Cl | – | – | – |
| 6.7 | 22 | 21 | – | – | – | 1.3 | 58 | 1.7 | 7 | COc1cccc(N/C(S)=N/N=C(\S)N/N=C(\C)c2ccccn2)c1 | – | – | – |
| 25 | 21 | 16 | – | – | – | 3 | 64 | 7 | 2 | C/C(=N\N=C(/S)N/N=C(\S)Nc1ccc(C)cc1)c1ccccn1 | – | – | – |
| 45 | 29 | 16 | – | – | – | 28 | 52 | 1.1 | 0 | COc1ccc(N/C(S)=N/N=C(\S)N/N=C(\C)c2ccccn2)cc1 | – | – | – |
| 15 | 47 | 40 | – | – | – | 17 | 21 | 2.8 | 2 | C/C(=N\N=C(/S)N/N=C(\S)Nc1cccc(Br)c1)c1ccccn1 | – | – | – |
| 50 | 72 | 36 | – | – | – | 80 | 48 | 0.9 | 0 | C/C(=N\N=C(/S)N/N=C(\S)Nc1cccc(Cl)c1)c1ccccn1 | – | – | – |
| 44 | 71 | 40 | – | – | – | 21 | 11 | 3.5 | 3 | COc1ccc([N+](=O)[O-])cc1/N=C(\S)N/N=C(\S)N/N=C(\C)c1ccccn1 | – | – | – |
| 0 | 0 | 0 | – | – | – | – | – | – | – | C/C(=N\NC(=O)NNC(=O)Nc1ccccc1Cl)c1ccccn1 | – | – | – |
| 10 | – | 16 | – | – | – | – | – | – | – | C/C(=N\N=C(/S)N/N=C(\S)Nc1ccc(C(C)(C)C)cc1)c1ccccn1 | – | – | – |
| 53 | 32 | 15 | – | – | – | – | – | – | – | C/C(=N\Nc1nnc(Nc2ccccc2Cl)s1)c1ccccn1 | – | – | – |
| 57 | 65 | 28 | – | – | – | 33 | 67 | 2 | 0 | C/C(=N\N=C(/S)N/N=C(\S)Nc1ccccn1)c1ccccn1 | – | – | – |
| 0 | 32 | 32 | – | – | – | 4.8 | 80 | 6.6 | 0.6 | C/C(=N\N=C(/S)N/N=C(\S)Nc1cccc(C#N)c1)c1ccccn1 | – | – | – |
| 24 | 29 | 22 | – | – | – | 560 | 5 | 0.05 | 0 | C/C(=N\N=C(/S)N/N=C(\S)Nc1ccc(I)cc1)c1ccccn1 | – | – | – |
| 31 | 42 | 29 | – | – | – | 12 | 55 | 3.4 | 1 | C/C(=N\N=C(/S)N/N=C(\S)Nc1ccc(Cl)cc1C)c1ccccn1 | – | – | – |

| inhibition (Human alphaherpesvirus 1 [1]) [%] | Inhibitory index (Human alphaherpesvirus 1 [2]) | kinact (Human alphaherpesvirus 1 [3]) [h⁻¹] | inhibition [6] [%] | Inhibitory index [8] | kinact [9] [h⁻¹] | Apparent selectivity (HSV-1/human inhibition index ratio) [10] | inhibition [11] [%] | Inhibitory index [12] | kinact [13] [h⁻¹] | Compound | Inhibitory index (Human alphaherpesvirus 1 [4]) | kinact (Human alphaherpesvirus 1 [5]) [h⁻¹] | Inhibition (Human alphaherpesvirus 1 [7]) [%] |
| --- | --- | --- | --- | --- | --- | --- | --- | --- | --- | --- | --- | --- | --- |
| 6 | 11 | 10 | – | – | – | 1.8 | 43 | 5.9 | 3 | C/C(=N\N=C(/S)N/N=C(\S)Nc1ccccc1C(F)(F)F)c1ccccn1 | – | – | – |
| 22 | 21 | 16 | – | – | – | 680 | 3 | 0.03 | 0 | C/C(=N\N=C(/S)N/N=C(\S)Nc1cc(Cl)c(Cl)cc1Cl)c1ccccn1 | – | – | – |
| 61 | 99 | 39 | – | – | – | 38 | 73 | 2.6 | 0 | C/C(=N\N=C(/S)N/N=C(\S)Nc1ccc(Cl)cc1)c1ccccn1 | – | – | – |
| 0 | 29 | 29 | – | – | – | 17 | 64 | 1.7 | 0 | C/C(=N\N=C(/S)N/N=C(\S)Nc1ccc(C#N)cc1)c1ccccn1 | – | – | – |
| 38 | 34 | 21 | – | – | – | 210 | 14 | 0.16 | 0 | C/C(=N\N=C(/S)N/N=C(\S)Nc1ccccc1Br)c1ccccn1 | – | – | – |
| 41 | 27 | 16 | – | – | – | 15 | 65 | 1.8 | 0 | Cc1cccc(/C=N/N=C(\S)N/N=C(\S)Nc2ccccc2Cl)n1 | – | – | – |
| 0 | 25 | 25 | – | – | – | 26 | 50 | 1 | 0 | COc1c(Cl)cccc1/N=C(\S)N/N=C(\S)N/N=C(\C)c1ccccn1 | – | – | – |
| 8 | 59 | 55 | – | – | – | 240 | 20 | 0.24 | 0 | C/C(=N\N=C(/S)N/N=C(\S)Nc1cc(Cl)ccc1Cl)c1ccccn1 | – | – | – |
| 38 | 23 | 14 | – | – | – | 70 | 25 | 0.33 | 0 | CC(C)C/C(=N\N=C(/S)N/N=C(\S)Nc1ccccc1Cl)c1ccccn1 | – | – | – |
| 23 | 57 | 44 | – | – | – | 18 | 29 | 3.2 | 2 | C/C(=N\N=C(/S)N/N=C(\S)Nc1ccc(Br)cc1)c1ccccn1 | – | – | – |
| 17 | 5 | 4 | – | – | – | 14 | 19 | 0.35 | 0.1 | C/N=C(\S)N/N=C(\S)N/N=C(\C)c1ccccn1 | – | – | – |
| 30 | 7.5 | 5 | – | – | – | – | – | – | – | C/C(=N\NC(=O)N/N=C(\S)Nc1ccccc1Cl)c1ccccn1 | – | – | – |
| 14 | 38 | 33 | – | – | – | 9.1 | 56 | 4.2 | 1.3 | C/C(=N\N=C(/S)N/N=C(\S)Nc1ccc([N+](=O)[O-])cc1)c1ccccn1 | – | – | – |
| 7 | 48 | 45 | – | – | – | 200 | 20 | 0.24 | 0 | C/C(=N\N=C(/S)N/N=C(\S)Nc1ccc(Cl)c([N+](=O)[O-])c1)c1ccccn1 | – | – | – |
| 18 | 35 | 29 | – | – | – | 6.5 | 23 | 5.4 | 4 | C/C(=N\N=C(/S)N/N=C(\S)Nc1ccccc1I)c1ccccn1 | – | – | – |
| 7 | 13 | 12 | – | – | – | 1.3 | 64 | 9.8 | 3 | C/C(=N\N=C(/S)N/N=C(\S)NC1CCCC1)c1ccccn1 | – | – | – |
| 51 | 25 | 12 | – | – | – | 31 | 45 | 0.8 | 0 | S=C(N/N=C/c1ccccn1)NNC(=S)Nc1ccccc1Cl | – | – | – |
